Assay results as given in ChEMBL document CHEMBL4004808, “Antibacterial and Cytotoxic Phenolic Metabolites from the Fruits of Amorpha fruticosa” (J Nat Prod, 2017).
Converted amounts (≈) assume the structure as drawn. The source made the active and inactive calls. The rule behind the calls is not given here.

Key:
L5178Y = assay: Cytotoxicity against mouse L5178Y cells by MTT assay; type: functional, cell-based
Procedure, shortened: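 MTT proliferation assay on the L5178Y murine lymphoma line, run three times; kahalalide F as positive control and 0.1% DMSO in medium as negative control.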

Enterococcus faecalis [1] = assay: Antibacterial activity against Enterococcus faecalis ATCC 29212 by broth microdilution method; type: functional
Procedure, shortened: (§1)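 MIC determined by broth microdilution following CLSI recommendations, with moxifloxacin as positive control and DMSO as negative control.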

Staphylococcus aureus [2] = assay: Antibacterial activity against Staphylococcus aureus ATCC 25923 by broth microdilution method; type: functional
Enterococcus faecium [3] = assay: Antibacterial activity against Enterococcus faecium ATCC 35667 by broth microdilution method; type: functional
Procedure, shortened: (§2)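 MIC by broth microdilution following CLSI recommendations; moxifloxacin as positive control, DMSO as negative control.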

Enterococcus faecalis [4] = assay: Antibacterial activity against vancomycin-resistant Enterococcus faecalis ATCC 51299 by broth microdilution method; type: functional; procedure, shortened: as §1
Enterococcus faecium [5] = assay: Antibacterial activity against Enterococcus faecium ATCC 700221 by broth microdilution method; type: functional; procedure, shortened: as §2
Staphylococcus aureus [6] = assay: Antibacterial activity against methicilin-resistant Staphylococcus aureus ATCC 700699 by broth microdilution method; type: functional; details: Mu50; procedure, shortened: as §1
[7] = tested on: Mycobacterium tuberculosis; assay: Antibacterial activity against Mycobacterium tuberculosis by broth microdilution method; type: functional
THP-1 = assay: Cytotoxicity against human THP1 cells after 48 hrs by resazurin dye-based fluorescence analysis; type: cell-based; details: THP-1, 48 h
Acinetobacter baumannii = assay: Antibacterial activity against Acinetobacter baumannii ATCC BAA1605 by broth microdilution method; type: functional; procedure, shortened: as §2
MRC5 = assay: Cytotoxicity against human MRC5 cells after 48 hrs by resazurin dye-based fluorescence analysis; type: cell-based; details: MRC5, 48 h

SMILES | Activity (L5178Y) | MIC (Enterococcus faecalis [1]) [µM] | MIC (Staphylococcus aureus [2]) [µM] | MIC (Enterococcus faecium [3]) [µM] | MIC (Enterococcus faecalis [4]) [µM] | MIC (Enterococcus faecium [5]) [µM] | MIC (Staphylococcus aureus [6]) [µM] | MIC [7] [µM] | IC50 (THP-1) [µM] | MIC (Acinetobacter baumannii) [µM] | IC50 (MRC5) [µM] | IC50 (L5178Y) [nM]
C=C(C)[C@@H](O)CC/C(C)=C/Cc1c(OC)cc(CCc2ccccc2)c(C(=O)O)c1O | inactive |  |  |  |  |  |  |  |  |  |  | 
CC(C)=CCC/C(C)=C/Cc1c(O)cc(/C=C/c2ccccc2)cc1O [AMORPHASTILBOL] | inactive | 12.5 (≈ 4.36 µg/mL) | 6.3 (≈ 2.2 µg/mL) | 6.3 (≈ 2.2 µg/mL) | 6.3 (≈ 2.2 µg/mL) | 6.3 (≈ 2.2 µg/mL) | 3.1 (≈ 1.08 µg/mL) | > 50 | 25 | > 50 | 50 | 
COc1cc2c(cc1OC)[C@@H]1C(=O)c3ccc(O)c(CC=C(C)C)c3O[C@@H]1CO2 [ROTENONIC ACID] |  |  |  |  |  |  |  |  |  |  |  | 600
CC(C)=CCC/C(C)=C/Cc1c(O)cc(O)c2c1O[C@H](c1ccccc1)[C@H](O)C2=O |  | 50 (≈ 20.4 µg/mL) | 100 (≈ 40.8 µg/mL) | 100 (≈ 40.8 µg/mL) | 100 (≈ 40.8 µg/mL) | 100 (≈ 40.8 µg/mL) | 100 (≈ 40.8 µg/mL) | > 50 | 100 | > 50 | 100 | 
CC(C)=CCC/C(C)=C/Cc1c(O)cc(CCc2ccccc2)cc1O | inactive | 25 (≈ 8.76 µg/mL) | 25 (≈ 8.76 µg/mL) | 12.5 (≈ 4.38 µg/mL) | 12.5 (≈ 4.38 µg/mL) | 12.5 (≈ 4.38 µg/mL) | 6.3 (≈ 2.21 µg/mL) | > 50 | 50 | > 50 |  | 
COC1=CC(=O)[C@]2(C=C1OC)OC[C@H]1Oc3c4c(cc(O)c3C(=O)[C@H]12)OC(C)(C)C=C4 |  |  |  |  |  |  |  |  |  |  |  | 1300
COc1cc(/C=C/c2ccccc2)cc(OC)c1C/C=C(\C)CCC=C(C)C | inactive | > 100 | > 100 | 100 (≈ 37.7 µg/mL) | > 100 | > 100 | > 100 | > 50 | 100 | > 50 | 100 | 
COc1ccc(-c2coc3c(C/C=C(\C)CCC=C(C)C)c(O)cc(O)c3c2=O)cc1O |  | 50 (≈ 21.8 µg/mL) | 100 (≈ 43.7 µg/mL) | 25 (≈ 10.9 µg/mL) | 100 (≈ 43.7 µg/mL) | 25 (≈ 10.9 µg/mL) | 100 (≈ 43.7 µg/mL) | > 50 | 50 | > 50 | 50 | 
COc1cc(CCc2ccccc2)c(C(=O)O)c(O)c1C/C=C(/C)CCC=C(C)C | inactive | 6.3 (≈ 2.57 µg/mL) | 12.5 (≈ 5.11 µg/mL) | 6.3 (≈ 2.57 µg/mL) | 6.3 (≈ 2.57 µg/mL) | 6.3 (≈ 2.57 µg/mL) | 12.5 (≈ 5.11 µg/mL) | > 50 | 100 | > 50 | 100 | 
COc1cc2c(cc1OC)[C@@H]1C(=O)c3ccc4c(c3O[C@@H]1CO2)C[C@H](C(C)(C)O)O4 [DALPANOL] |  |  |  |  |  |  |  |  |  |  |  | 700
CC(C)=CCC/C(C)=C/Cc1c(O)ccc(C(=O)/C=C/c2ccc(O)cc2)c1O [XANTHOANGELOL] |  | 12.5 (≈ 4.91 µg/mL) | 25 (≈ 9.81 µg/mL) | 12.5 (≈ 4.91 µg/mL) | 6.3 (≈ 2.47 µg/mL) | 3.1 (≈ 1.22 µg/mL) | 3.1 (≈ 1.22 µg/mL) | > 50 | 25 | > 50 | 25 | 
COc1cc2c(cc1OC)[C@@H]1C(=O)c3ccc4c(c3O[C@@H]1CO2)C=CC(C)(C)O4 [DEGUELIN] |  |  |  |  |  |  |  |  |  |  |  | 200
COc1cc(O)c2c(c1)O[C@@H]1COc3cc(OC)c(OC)cc3[C@@H]1C2=O |  |  |  |  |  |  |  |  |  |  |  | 200
CC(C)=CCC/C(C)=C/Cc1c(O)cc(/C=C/c2ccccc2)c(C(=O)O)c1O | inactive | 25 (≈ 9.81 µg/mL) | 12.5 (≈ 4.91 µg/mL) | 25 (≈ 9.81 µg/mL) | 25 (≈ 9.81 µg/mL) | 25 (≈ 9.81 µg/mL) | 12.5 (≈ 4.91 µg/mL) | > 50 | 100 | > 50 | 100 | 
COc1cc2c(cc1OC)-c1c(oc3c4c(ccc3c1=O)OC(C)(C)C=C4)CO2 [DEHYDRODEGUELIN] |  |  |  |  |  |  |  |  |  |  |  | 10200
C=C(CO)[C@H]1Cc2c(ccc3c2O[C@@H]2COc4cc(OC)c(OC)cc4[C@]2(O)C3=O)O1 [DABINOL] |  |  |  |  |  |  |  |  |  |  |  | 200
COC1=C[C@]2(OC[C@H]3Oc4c(ccc5c4C=CC(C)(C)O5)C(=O)[C@H]32)C(=O)CC1=O |  |  |  |  |  |  |  |  |  |  |  | 7600
COc1c(N2C[C@@H]3CCCN[C@@H]3C2)c(F)cc2c(=O)c(C(=O)O)cn(C3CC3)c12 [MOXIFLOXACIN] |  | 0.9 (≈ 0.361 µg/mL) | < 0.9 | 1.9 (≈ 0.763 µg/mL) | 0.9 (≈ 0.361 µg/mL) | 7.8 (≈ 3.13 µg/mL) | 3.8 (≈ 1.53 µg/mL) |  |  |  |  | 
CC(C)=CCC/C(C)=C/Cc1c(O)cc(/C=C\c2ccccc2)cc1O | inactive | 100 (≈ 34.8 µg/mL) | 100 (≈ 34.8 µg/mL) | 100 (≈ 34.8 µg/mL) | 100 (≈ 34.8 µg/mL) | 100 (≈ 34.8 µg/mL) | 100 (≈ 34.8 µg/mL) | > 50 | 100 | > 50 | 100 | 
C/C=C1\NC(=O)[C@H](Cc2ccccc2)NC(=O)[C@@H](C(C)C)NC(=O)[C@@H](C(C)CC)NC(=O)[C@H](NC(=O)[C@H](NC(=O)[C@H](CCCN)NC(=O)[C@@H]2CCCN2C(=O)[C@H](NC(=O)[C@@H](NC(=O)[C@@H](NC(=O)[C@H](NC(=O)CCCC(C)C)C(C)C)C(C)O)C(C)C)C(C)C)C(C)CC)C(C)OC(=O)[C@H](C(C)C)NC1=O (some centres not stated) |  |  |  |  |  |  |  |  |  |  |  | 4300
CC(C)=CCC/C(C)=C\Cc1c(O)cc(CCc2ccccc2)c(C(=O)O)c1O | inactive | 100 (≈ 39.5 µg/mL) | 100 (≈ 39.5 µg/mL) | 100 (≈ 39.5 µg/mL) | 100 (≈ 39.5 µg/mL) | 100 (≈ 39.5 µg/mL) | 100 (≈ 39.5 µg/mL) | > 50 | 100 | > 50 | 100 | 
C=C(C)[C@H]1Cc2c(ccc3c2O[C@@H]2COc4cc(OC)c(OC)cc4[C@@H]2C3=O)O1 [ROTENONE] |  |  |  |  |  |  |  |  |  |  |  | 300
COc1cc2c(cc1OC)[C@@H]1C(=O)c3ccc4c(c3O[C@@H]1CO2)C[C@H](C(C)(C)O[C@@H]1O[C@H](CO)[C@@H](O)[C@H](O)[C@H]1O)O4 |  |  |  |  |  |  |  |  |  |  |  | 1700
COc1cc2c(cc1OC)[C@@H]1C(=O)c3c(O)cc4c(c3O[C@@H]1CO2)C=CC(C)(C)O4 [TOXICAROL] |  |  |  |  |  |  |  |  |  |  |  | 200
CC(C)=CCC/C(C)=C/Cc1c(O)cc(/C=C\c2ccccc2)c(C(=O)O)c1O | inactive | 50 (≈ 19.6 µg/mL) | 50 (≈ 19.6 µg/mL) | 50 (≈ 19.6 µg/mL) | 100 (≈ 39.2 µg/mL) | 100 (≈ 39.2 µg/mL) | 100 (≈ 39.2 µg/mL) | > 50 | 100 | > 50 | 100 | 
COc1ccc(-c2coc3cc(O)c(C/C=C(\C)CCC=C(C)C)c(O)c3c2=O)cc1O |  | 25 (≈ 10.9 µg/mL) | 100 (≈ 43.7 µg/mL) | 25 (≈ 10.9 µg/mL) | 50 (≈ 21.8 µg/mL) | 12.5 (≈ 5.46 µg/mL) | 100 (≈ 43.7 µg/mL) | > 50 | 50 | > 50 | 50 | 
COc1cc(CCc2ccccc2)c(C(=O)O)c(O)c1CC=C(C)C [AMORFRUTIN A] | inactive | 100 (≈ 34 µg/mL) | 50 (≈ 17 µg/mL) | 50 (≈ 17 µg/mL) | 25 (≈ 8.51 µg/mL) | 25 (≈ 8.51 µg/mL) | 6.3 (≈ 2.14 µg/mL) | > 50 | 50 | > 50 |  | 
C=C(C)[C@@H](O)CC/C(C)=C/Cc1c(O)cc(CCc2ccccc2)c(C(=O)O)c1O | inactive |  |  |  |  |  |  |  |  |  |  | 
